Rows were chosen to be rich in hits. Some 2% of all compounds tested hit in one or more screens of this group.
XiGFP reactiv – activators of X-chromosome reactivation in mouse fibroblasts | XiGFP mouse fibroblasts, % GFP-positive cells imaging, 3 d; cells co-treated with 5-aza-dC sensitizer; scaled so ellipticine positive control = 100% | activation, % at 7.58 µM | hit rate 0.055% among 360,000 | AID 743238;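 active = mean normalized replicate activation at least 10% and every replicate at or above 10%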;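 also: 0% = median of on-plate neutral control wells and 100% = ellipticine 6 µM median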
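System: 68-5-11 XiGFP fibroblast line | Buffer or medium: DMEM containing 5-aza-dC | Compound: Single point | Times: Compounds 3 days, fix/stain 15 min at room temperature | Benchmarks: Positive control ellipticine, 6 µM final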
ARNT TACC3 PPI – disrupts binding between human ARNT and TACC3 | inhibition, % at 9.99 µM | AlphaScreen His-ARNT PAS-B/GST-TACC3 binding, luminescence; TACC3 fragment carries E629A point mutation | Q9Y6A5 | hit rate 0.66% among 390,000;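 active = mean inhibition of replicates at least 50% and at least half of replicates each reaching 50%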;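 also: 0% = complete ARNT plus TACC3 wells and 100% = ARNT alone without TACC3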
NSD2 HMT inh – blocks human histone methyltransferase NSD2. NSD2 peptide methylation, AlphaScreen, 120 min. inhibition, % at 12.5 µM. hit rate 0.54% among 310,000; in the data active = inhibition above about 50%
SR-BI uptake up – SR-BI HDL lipid transfer activation; hit rate 0.096% among 320,000; activation, % at 12.5 µM; CHO ldlA[mSR-BI] cells, DiI-HDL uptake fluorescence, 3 h; 100 = double the neutral-control signal;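 active = mean replicate activation of at least 60% and every replicate at or above 60%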;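 also: 0% = median plate neutral-control signal and 100% = twice that signal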
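material = CHO ldlA[mSR-BI] cells | medium = Ham's F12 with 0.5% BSA, HEPES 25 mM, pH 7.4 | reagent = fluorescent DiI-HDL, 10 µg/mL final | compound dosing = single-point compound dose | incubation = 3 h, 37 °C | measured by = bottom-read fluorescence, 550/595 nm | measure = HDL uptake via cellular fluorescence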
HGIII-sPLA2 inh – Blocks human group III sPLA2 activity. inhibition, % at 12.2 µM. hit rate 0.56% among 370,000. AID 743126. QFRET BODIPY PC-A2 liposome hydrolysis, fluorescence;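 active = inhibition above mean plus 3 SD of compounds lying within the high and low control bounds, cut at about 19% in these data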;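 also: 0% = median of test compound wells and 100% = no enzyme DMSO wells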
SR-BI DiI inh – blocks mouse SR-BI lipid uptake from DiI-HDL; ldlA[mSR-BI] CHO cells, DiI-HDL uptake fluorescence, 3 h; inhibition, % at 12.5 µM; hit rate 0.96% among 320,000; AID 488896;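 active = mean replicate inhibition of at least 70% and a set share of replicates each scoring 70 or more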;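 also: 0% = median of neutral control wells and 100% = median of positive control wells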
Target sequence (Q61009 whole entry, looked up): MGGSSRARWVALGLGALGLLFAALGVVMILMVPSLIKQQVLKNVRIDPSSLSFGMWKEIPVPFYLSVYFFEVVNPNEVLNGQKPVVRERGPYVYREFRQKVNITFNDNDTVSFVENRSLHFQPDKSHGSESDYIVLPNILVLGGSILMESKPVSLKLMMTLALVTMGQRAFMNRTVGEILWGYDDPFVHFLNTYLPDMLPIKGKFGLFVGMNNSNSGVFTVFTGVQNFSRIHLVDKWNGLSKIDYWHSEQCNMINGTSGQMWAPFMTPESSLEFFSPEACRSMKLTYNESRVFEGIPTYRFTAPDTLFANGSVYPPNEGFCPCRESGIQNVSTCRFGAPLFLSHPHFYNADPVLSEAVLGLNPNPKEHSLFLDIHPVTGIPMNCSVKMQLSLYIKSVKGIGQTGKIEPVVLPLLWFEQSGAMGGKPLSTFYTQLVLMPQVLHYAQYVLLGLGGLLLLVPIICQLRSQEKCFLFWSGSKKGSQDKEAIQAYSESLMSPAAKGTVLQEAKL
Starred values were filed as active, the others as inactive; ? = inconclusive; nt = no result shown.

SMILES	XiGFP reactiv	ARNT TACC3 PPI	NSD2 HMT inh	SR-BI uptake up	HGIII-sPLA2 inh	SR-BI DiI inh
COc1cc(C(O)c2nc3ccccc3n2C(C)C)cc(OC)c1OC (centres undefined)	0	50*	-3	11	4	-11
CC(C)NC(=S)Nc1ccc2cn[nH]c2c1	1	-9	-1	2	4	-2
Cc1cc(Br)ccc1OCCCCNCCO	nt	-7	6	-13	8	13
COc1ccc(CCNC(=O)c2cc(-c3ccncc3)nc3c(Cl)cccc23)cc1OC	0	4	0	-53	-14	53
COc1ccc(C(=O)NNC2=C(C(=O)C(F)(F)F)CCC2)cc1	0	10	0	-95	-3	95*
CCOc1ccc(NC(=O)CN2CCN(CC(=O)Nc3cccc(F)c3)CC2)cc1	nt	3	-2	-50	-6	50
CCCCNC(=O)c1cc2c(=O)n(CC)c3ccccc3c2s1	0	-2	-2	-73	-3	73*
C=CCn1c2ccccc2c(=O)c2cc(C#Cc3cc(OC)cc(OC)c3)ccc21	0	5	nt	-87	-1	87*
O=[N+]([O-])c1cc(Cl)c2cccnc2c1O	0	46*	1	3	6	-3
CCOC(=O)N1CCc2cc(OC)c(OC)c3c2c1cc1cc(OC)c(OC)cc13	0	6	12	-86	1	86*
COc1cc(NC(=O)c2cccc([N+](=O)[O-])c2)ccc1NC(=O)c1ccco1	0	nt	1	-89	2	89*
O=C(CCCC(=O)NN=Cc1ccccc1Cl)NN=Cc1ccccc1Cl	0	4	-1	-7	-5	7
C[C@H]1CN([C@@H](C)CO)C(=O)c2cc(NC(=O)Nc3ccc(F)cc3)ccc2O[C@H]1CN(C)Cc1ccc2c(c1)OCO2	4	-3	nt	nt	nt	nt
O=C(NCCc1ccccc1)c1ccc2c(c1)N(Cc1ccccc1)C(=O)CS2=O (centres undefined)	0	2	nt	-1	-19	1
O=C(Nc1ccc(-c2csc(Nc3ccc(Cl)cc3)n2)cc1)c1cc([N+](=O)[O-])cc(C(F)(F)F)c1	0	nt	nt	-106	1	106*
COc1cc([N+](=O)[O-])ccc1NC(=S)NC(=O)CC(C)(C)C	0	0	-3	-12	10	12
Cc1ccc(S(=O)(=O)N(C(=O)c2ccncc2)c2ccc(OC(=O)c3ccncc3)c3ccccc23)c(C)c1	nt	-1	nt	18	nt	-18
O=C(O)c1cc(=S)nc[nH]1	0	73*	-2	21	13	-21
CCOc1ccc(NC(=O)NNC(=O)c2cc3ccccc3cc2O)cc1	0	3	2	-81	14	81*
O=C(C[C@H]1CC[C@@H](NS(=O)(=O)c2ccc(F)cc2)[C@H](CO)O1)NC1CCC1	0	30*	nt	nt	nt	nt
CC1(C)C(=O)OC(c2cccn2-c2ccc([N+](=O)[O-])cc2)C2(CCCCC2)C1=O (centres undefined)	0	1	2	-10	8	10
COc1ccc(NC(=O)c2cc(-c3ccc(C)o3)nc3ccccc23)cc1OC	nt	8	2	-83	-8	83*
CC(C)COc1cccc(-c2cc(C(=O)N/N=C/c3ccncc3)c3ccccc3n2)c1	0	-16	2	-79	2	79*
Cc1ccc(-c2nnc(N3CCOCC3)c3ccccc23)cc1S(=O)(=O)NCC1CCCO1 (centres undefined)	nt	24	0	-14	-3	14
Cc1cccc(OCC(=O)N2CCC(N3CCOCC3)CC2)c1	nt	7	3	7	-3	-7
SMILES	XiGFP reactiv	ARNT TACC3 PPI	NSD2 HMT inh	SR-BI uptake up	HGIII-sPLA2 inh	SR-BI DiI inh
CC(=NNc1ccc2ccccc2n1)c1ccccn1	33*	nt	9	nt	5	nt
O=C(O)c1cc(NC(=O)c2ccccc2F)cc(NC(=O)c2ccccc2F)c1	0	1	-3	7	11	-7
O=C1C=CC(=O)C(CNc2ccc(C(=O)OCc3ccccc3)cc2)=C1	?	12	nt	-10	26*	10
CCCC1=NN2C(=N)/C(=C\c3ccc(SCc4ccco4)o3)C(=O)N=C2S1	nt	9	nt	13	nt	-13
CC(C)CC(=NNC(=O)c1ccncc1)c1cc(Cl)ccc1O	0	-7	nt	-127	21*	127*
O=C1c2cccc3c([N+](=O)[O-])ccc(c23)C(=O)N1Cc1cccnc1	20*	1	7	16	-5	-16
Cc1c(C(=O)c2ccc(N(C)C)cc2)c2ccccn2c1CCC#N	0	7	5	-73	-4	73*
CCC(=O)N(CC)c1nc(-c2ccc(OC)cc2)cs1	nt	-9	-2	-87	-1	87*
CCCC1N2CC3([N+](=O)[O-])CN1CC([N+](=O)[O-])(C2)C3(C)C (centres undefined)	0	-20	1	20	3	-20
CC(=O)Oc1cc2c(s1)CCN(C(C(=O)C1CC1)c1ccccc1F)C2 (centres undefined)	nt	nt	4	nt	-4	nt
COc1ccc(-c2n[nH]c(=S)n2CC(C)C)cc1	nt	-3	0	-5	13	5
CC1N(C)c2cc(NC(=O)c3ccco3)ccc2C1(C)C (centres undefined)	nt	15	3	139*	8	-140
COc1ccccc1NS(=O)(=O)c1ccc2oc(SCC(=O)N3CCNC3=O)nc2c1	0	8	-1	-14	-22	14
Cc1c(/C(O)=C2/C(=O)C(=O)N(CCN3CCOCC3)C2c2cccs2)cnn1-c1ccccc1 (centres undefined)	nt	-10	-6	-6	2	6
COc1ccc(C(=O)c2cc([N+](=O)[O-])ccc2N2CCN(C)CC2)cc1	0	-2	8	-19	4	19
Oc1cc2c(cc1C(c1ccc(Br)cc1)N1CCCC1)OCO2 (centres undefined)	0	-4	-1	8	1	-8
C/C(=N\NC(=S)NC(C)C)c1ccccc1	0	5	-3	-11	11	11
CCn1c(=O)c2cc(C(=O)NCCN3CCOCC3)sc2c2ccccc21	0	-1	nt	-88	8	88*
CCOc1ccc(/C=C2/C(=N)N3OC(C)=CC3=NC2=O)cc1OC	0	2	-1	86*	-1	-86
S=C(Nc1ccc(Cl)cc1)Nc1cccc2cnccc12	0	16	13	9	-5	-9
Cc1ccccc1NS(=O)(=O)c1cc(C(=O)Nc2cccc(N(C)S(C)(=O)=O)c2)ccc1C	nt	2	-2	-71	-31	71*
Cc1ccc(/C=C2/SC(=O)N(CC(=O)N3CCOCC3)C2=O)s1	0	-8	0	-7	8	7
O=C(NNC(=O)c1cc(Cl)ccc1O)c1ccc(NS(=O)(=O)c2cccs2)cc1	0	16	-7	-119	-19	119*
Cn1c(-c2ccc(F)cc2)cnc1NCc1ccccc1F	0	-2	5	-88	-18	88*
